The list is not random: actives were taken first. Their share in the collection is about 2.2%.
Env fusion inh – HIV envelope-mediated fusion inhibition. HeLa-JRFL Env/CEM21 cell fusion, luciferase. inhibition, % at 12.3 µM. hit rate 1.1% among 360,000. AID 651610;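 active means mean replicate inhibition score of at least 50 and every replicate individually at or above 50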;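 further: 0% = plate neutral controls and 100% = maraviroc near 300 nM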
NR2E3 ag-1 – activates human photoreceptor nuclear receptor NR2E3 | Q9Y5X4 | GST-NR2E3/biotin-RetCOR TR-FRET, 1536-well | inhibition of corepressor binding, % at 4.78 µM | hit rate 0.12% among 320,000 | AID 2300;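 active means percent inhibition above the cutoff of mean plus 3 SD of all tested compounds, set per screening campaign, cut at about 20% in these data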;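 further: 0% = DMSO wells and 100% = biotin wells as full block of FRET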
Target sequence (Q9Y5X4 whole entry, looked up): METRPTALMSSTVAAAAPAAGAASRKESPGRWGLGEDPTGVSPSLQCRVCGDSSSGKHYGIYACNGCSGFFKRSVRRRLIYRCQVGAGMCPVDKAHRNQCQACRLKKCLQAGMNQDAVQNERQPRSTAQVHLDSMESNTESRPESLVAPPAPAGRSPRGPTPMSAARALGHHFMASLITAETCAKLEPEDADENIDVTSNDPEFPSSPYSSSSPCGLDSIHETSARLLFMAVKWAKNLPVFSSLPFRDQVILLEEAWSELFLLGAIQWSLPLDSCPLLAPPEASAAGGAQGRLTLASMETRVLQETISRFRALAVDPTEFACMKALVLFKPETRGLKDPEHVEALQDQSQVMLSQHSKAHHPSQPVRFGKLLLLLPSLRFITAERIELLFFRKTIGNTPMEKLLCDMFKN
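System: GST-tagged NR2E3 plus biotinylated RetCOR corepressor; Buffer or medium: pH 7.5 Tris-based buffer; Probe or stimulus: RetCOR corepressor, biotinylated, 7 nM; Doses: compound at 4.8 µM, single dose; Schedule: 5 h incubation at 4 °C; Technique: time-resolved FRET; Evaluation: percent inhibition of TR-FRET ratio; Replication: one well per compound, singlicate testing.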
GalR3 antag – human GalR3 antagonism; inhibition, % at 3 µM; O60755; HEK293 GalR3-CNG cAMP membrane potential fluorescence; galR3 body fused to GalR1 C-terminus; hit rate 0.44% among 360,000;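 active means inhibition above the screen-wide average plus 3 SD, cut at about 13% in these data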;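 further: forskolin and galanin both at EC90 stimulate the cells; cAMP rise reported by CNG channel membrane potential dye signal; 0% = forskolin plus galanin with DMSO and 100% = forskolin alone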
Target sequence (O60755 1-299 limits assumed): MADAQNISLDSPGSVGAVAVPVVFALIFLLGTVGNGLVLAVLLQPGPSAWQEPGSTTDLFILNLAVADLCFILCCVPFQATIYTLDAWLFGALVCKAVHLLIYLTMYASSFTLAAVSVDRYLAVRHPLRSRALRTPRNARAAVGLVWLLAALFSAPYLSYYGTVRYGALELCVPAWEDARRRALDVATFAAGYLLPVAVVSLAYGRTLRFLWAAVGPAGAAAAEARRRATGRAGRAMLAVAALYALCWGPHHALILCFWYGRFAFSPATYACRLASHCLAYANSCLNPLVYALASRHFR
NR2E3 ag-2 – agonists of human NR2E3 nuclear receptor; CHO-S Gal4-NCOR/VP16-NR2E3 two-hybrid, luciferase; hit rate 0.35% among 360,000; Q9Y5X4; inhibition of corepressor binding, % at 3.98 µM;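 active means inhibition above the mean of all tested compounds plus 3 SD, cut at about 70% in these data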;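 further: 0% = DMSO with NR2E3 transfected cells and 100% = cells lacking NR2E3 construct; higher means lower luciferase signal from less NR2E3 corepressor binding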
FXN GAA850 act – frataxin GAA850 promoter activation; HEK293 lucGAA850 FXN promoter luciferase reporter, 24 h; percent of 10 µM SAHA response; activation, % at 6 µM; hit rate 0.56% among 360,000;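 active means activation above the average of all compounds screened plus 3 SD, cutoff fixed separately per campaign, cut at about 7.5% in these data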;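 further: 0% = DMSO wells and 100% = 10 µM SAHA wells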
V-ATPase pHluor – regulators of yeast V-ATPase proton transport; hit rate 0.37% among 350,000; AID 504577; S. cerevisiae, pHLuorin cytosolic pH fluorescence; response, % at 10 µM; in the data active means response mostly above about 7.3%, no sharp cut-off; inactive means mostly below about 5.4%; further: actives read high
GAA30 counter – activates GAA30 frataxin promoter, counter-screen for GAA850 activators | shares compounds with FXN GAA850 act | HEK293 lucGAA30 FXN promoter luciferase, 24 h; DMSO = 0%, 5 µM ipriflavone = 100% | activation, % at 6 µM | hit rate 66% among 1,900 | AID 588350;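 active means mean activation above the mean of solvent-only control wells plus 3 SD, cut at about 22% in these data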;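 further: counterscreen of GAA850 promoter hits where activity marks nonselective or luminescence artifacts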
FXN GAA850 conf – confirmation of GAA850 frataxin (FXN) promoter activators | shares compounds with FXN GAA850 act | HEK293 lucGAA850 FXN promoter luciferase reporter, 24 h; 100% = activation by SAHA | activation, % at 6 µM | hit rate 86% among 1,900 | AID 588351;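 active means mean activation above a set limit taken from the primary screen, cut at about 8% in these data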;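 further: 0% = DMSO wells and 100% = 10 µM SAHA wells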
* = called active by the depositor; . = not tested or not shown; ! = a repeat was not active; [ ] = another dose, or the depositor's remark.

SMILES | Env fusion inh | NR2E3 ag-1 | GalR3 antag | NR2E3 ag-2 | FXN GAA850 act | V-ATPase pHluor | GAA30 counter | FXN GAA850 conf
C[C@H]1CN([C@@H](C)CO)C(=O)c2cc(NS(C)(=O)=O)ccc2O[C@@H]1CN(C)C(=O)Nc1ccc(C(F)(F)F)cc1 | -6.1[16.7 µM] | . | . | . | . | . | . | .
CS(=O)(=O)c1ncc(Cl)c(C(=O)Nc2ccc(OC(F)F)cc2)n1 | . | 4.1 | . | 9.8 | 68.4* | -1.7 | -75.7 | -19.1
COc1ccc(C)cc1NC(=O)C(OC(=O)CNC(=O)c1ccc(Oc2ccccc2)cc1)c1ccccc1 (stereo not given) | -14.8 | 3.9 | -5.7 | -8.8 | 1.6 | -2.2 | . | .
CCS(=O)(=O)N1Cc2ccccc2CC1C(=O)Nc1nc(C)cs1 (stereo not given) | -37.3 | 2.1 | -5.4 | -66.8 | 7.9* | -0.1 | 79.5* | 33.0*
CN(C)CC(=O)Nc1ccc2c(c1)[C@@H]1C[C@@H](CC(=O)NCc3cccc(F)c3)O[C@H](CO)[C@@H]1O2 | 1.9[16.7 µM] | . | . | . | . | . | . | .
CCOC(=O)c1cc2c(=O)n3ccccc3nc2n(CCOC)c1=NC(=O)C(C)(C)C | -44.3 | 1.8 | -1.5 | -11.4 | 10.0* | -2.2 | 91.6* | 35.0*
COc1ccc(NC(=O)N[C@@H]2CC[C@H](CCNS(=O)(=O)c3cccc(Cl)c3)O[C@@H]2CO)cc1 | 14.7[16.7 µM] | . | . | . | . | . | . | .
Cn1ccsc1=NC(=O)c1ccc(S(C)(=O)=O)c([N+](=O)[O-])c1 | -2.2 | 5.4 | -3.2 | 1.0 | 10.3* | 1.8 | 73.2* | 29.6*
CC[C@@]12C(=O)N(c3cccc(Cl)c3)C(=O)N1[C@H](c1cccc(C)c1)[C@@H]1C(=O)N(Cc3ccccc3)C(=O)[C@@H]12 | 45.8 | 3.9 | -2.7 | 0.3 | -1.7 | -2.4 | . | .
CC[C@@]12C(=O)N(c3cccc(Br)c3)C(=O)N1[C@H](c1ccc(Br)cc1)[C@@H]1C(=O)N(C(C)(C)C)C(=O)[C@@H]12 | -11.0 | 0.5 | -4.3 | -16.8 | 10.6* | -1.8 | 45.2* | 16.6*
O=C(CNc1cccc2ccccc12)N/N=C/C(Br)=C/c1ccccc1 | . | 1.0 | -8.3 | -32.2 | 12.7* | -0.4 | -19.4 | 2.0
CCNc1nc(N)nc(-c2cc(Cl)ccc2O)n1 | . | -2.0 | . | -51.5 | 16.6* | 6.2 | 150.5* | 93.4*
O=C(Oc1c(CN2CCOCC2)cc(Cl)c2cccnc12)c1ccccc1Cl | 7.5 | 1.7 | -1.9 | 36.0 | 12.9* | -0.1 | 3.4 | 19.4*
C[C@@H]1CN([C@@H](C)CO)C(=O)c2cc(NC(=O)CCC(F)(F)F)ccc2O[C@@H](C)CCCCO[C@H]1CN(C)C(=O)CCC(F)(F)F | -6.0[16.7 µM] | . | . | . | . | . | . | .
COc1ccccc1-c1ccc2c(c1)C(C)(Cc1cccc(C#N)c1)C(=O)N2 (stereo not given) | 101.4* | . | -5.2 | 23.0 | 11.4* | . | 9.7 | 8.1*
COc1ccc(CCNC(=O)c2cc(-c3ccccc3)on2)cc1OC | . | 2.8 | -9.1 | -7.8 | 10.5* | 7.1 | 62.5* | 33.1*
Cc1nn(C)cc1NC(=O)C[C@@H]1CC[C@@H]2[C@H](COc3ccc(NC(=O)C4CCC4)cc3C(=O)N2C)O1 | 3.5[16.7 µM] | . | . | . | . | . | . | .
Nc1ccc2cc3[nH]c4cc(N)ccc4c3nc2c1 | 60.8* | . | -5.5 | -51.3 | 11.7* | -49.3 | -83.7 | 0.5
CC(=O)Nc1ccc2c(c1)C(=O)N(C)[C@@H]1CC[C@@H](CC(=O)NCc3ccccc3)O[C@H]1CO2 | -3.6[16.7 µM] | . | . | . | . | . | . | .
C[C@@H]1CN([C@H](C)CO)C(=O)c2cc(NC(=O)Nc3cccc4ccccc34)ccc2O[C@@H](C)CCCCO[C@H]1CN(C)Cc1ccc2c(c1)OCO2 | 18.6[16.7 µM] | . | . | . | . | . | . | .
CCOC(=O)c1cc2cc([N+](=O)[O-])cc(OC)c2oc1=O | 15.2 | 0.4 | -7.5 | -8.4 | 0.6 | -2.5 | . | .
O=C(CN1CCOCC1)N[C@@H]1CC[C@H](CCNC(=O)C2CCCCC2)O[C@@H]1CO | 14.2[16.7 µM] | . | . | . | . | . | . | .
Cc1ccc(S(=O)(=O)N(C)C[C@@H]2OCCCC[C@H](C)Oc3ccc(NC(=O)CCC(F)(F)F)cc3C(=O)N([C@H](C)CO)C[C@H]2C)cc1 | 27.5[16.7 µM] | . | . | . | . | . | . | .
CCCN1CCN(C(c2cc3cc(OCC)ccc3[nH]c2=O)c2nnnn2C2CCCCC2)CC1 (stereo not given) | -25.8 | 0.1 | -1.0 | 10.3 | 10.7* | 7.4 | 16.9 | 7.9*
C=CCn1c(C)nnc1SCC(=O)NC1CCCCC1 | -9.6 | 2.7 | -2.7 | -14.5 | 2.9 | -4.7 | . | .
SMILES | Env fusion inh | NR2E3 ag-1 | GalR3 antag | NR2E3 ag-2 | FXN GAA850 act | V-ATPase pHluor | GAA30 counter | FXN GAA850 conf
CC(CCc1ccco1)NC(=O)CCc1nnc2ccc(NCc3ccc(Cl)cc3)nn12 (stereo not given) | -4.5 | -2.7 | -2.6 | -75.1 | 1.6 | -2.0 | . | .
CC(=O)c1ccc(OCC(O)CN2CCN(Cc3ccc4c(c3)OCO4)CC2)cc1 (stereo not given) | -7.3 | 1.2 | -2.1 | 9.7 | 9.3*! | -0.5 | 22.4* | 5.8
CCOC(=O)c1ccc(N=c2sc(C(=O)OC)cc(=O)n2Cc2ccco2)cc1 | -38.1 | -3.0 | . | -14.1 | 15.0* | 2.5 | 6.8 | 35.2*
COc1ccc([C@@H]2[C@@H]3C(=O)N(C(C)(C)C)C(=O)[C@@H]3[C@]3(C)C(=O)N(c4cccc(Br)c4)C(=O)N23)cc1 | . | 1.1 | . | 27.2 | 11.2* | -2.3 | 9.9 | 6.7
Cn1nccc1C(=O)Nc1sc2c(c1C#N)CCCC2 | . | 0.9 | -2.6 | -49.5 | 5.8 | 0.4 | . | .
Cc1nc2c(-c3ccccc3)cnn2c(N2CCOCC2)c1C | -87.5 | -2.9 | -8.5 | -156.6 | 8.3* | 1.2 | 127.0* | 43.7*
Cc1cc(OC(C)C(=O)N(Cc2ccco2)C2CCS(=O)(=O)C2)ccc1Cl (stereo not given) | . | 2.1 | . | 1.3 | 11.7* | -3.6 | 9.2 | 5.1
CC1(C)C(=O)NCCN1C(=O)CCC(=O)O | . | 7.8 | -7.2 | 7.8 | 7.9* | -2.1 | 15.7 | 5.4
O=C(CCCN1C(=O)/C(=C\c2ccccc2)SC1=S)Nc1cccc(C(=O)O)c1 | 4.2 | 1.4 | -9.5 | -21.4 | -0.5 | -2.3 | . | .
COc1cc(C)ccc1OCc1cc(C(=O)N2CCC(c3ccc(F)cc3)C2)no1 (stereo not given) | -34.0 | 1.9 | 0.1 | -117.7 | 8.9* | 3.8 | 117.3* | 35.4*
CC1(Cc2ccccc2OC(F)(F)F)C(=O)Nc2ccc(OC(F)(F)F)cc21 (stereo not given) | 19.1 | . | -6.6 | -16.5 | 0.1 | . | . | .
COC(=O)c1cn(C[C@H](Cc2ccccc2)NC(=O)c2ccccc2)nn1 | -17.3[16.7 µM] | . | . | . | . | . | . | .
COc1cc(C#Cc2ccc3cc(CCO)oc(=O)c3c2)cc(OC)c1 | -119.7 | . | 9.6 | -130.7 | 7.8* | -2.4 | 106.4* | 37.6*
CC1=NNC(=O)C1CCC(=O)N/N=C/C(Br)=C/c1ccccc1 (stereo not given) | 19.2 | -2.7 | -0.8 | 0.4 | 11.6* | 3.7 | 24.1* | 5.3
CC1(Cc2ccc(Cl)cc2)C(=O)Nc2ccc(S(=O)(=O)NC3CCCCC3)cc21 (stereo not given) | 91.1* | . | -4.2 | -21.8 | 8.3* | . | -10.7 | 0.8
COc1ccccc1CNC(=O)C[C@@H]1CC[C@H](NC(C)=O)[C@H](CO)O1 | -4.6[16.7 µM] | . | . | . | . | . | . | .
